Laboratory results reported in ChEMBL document CHEMBL1134385, “Flexible estrogen receptor modulators: design, synthesis, and antagonistic effects in human MCF-7 breast cancer cells” (J Med Chem, 2001).
pIC50: −log10 of the molar value.

Tests used:
[1] = test system: MCF7; assay: Antiproliferative activity against Human MCF-7 Breast cancer cell line in vitro.; type: functional, cell-based
In short: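 MCF-7 cells grown in Eagle's MEM with 10% fetal calf serum and 1% nonessential amino acids, 5% CO2. Seeded at 1.5×10^4 per well, 24 h at 37 °C, then dosed from ethanol stocks over 1 nM-100 μM (vehicle 1% v/v) for 72 h. MTT at 1 mg/mL final, 2 h in the dark, DMSO solubilization, A570. Viability relative to vehicle control; IC50 from triplicate means.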

[2] = target: Estrogen receptor (Homo sapiens, UniProt Q92731+P03372); assay: Binding affinity for estrogen receptor.; type: protein assay

CC/C(=C(\Cc1ccccc1)c1ccc(OCN(C)C)cc1)c1ccccc1
pIC50 [1]: 4.66
Ki [2]: 0.503 µM
